Pemphigus Ab inh: inhibitors of pemphigus antibody binding to DSG3, primary screen, biochemical, bead-based, flow cytometry, scFv-GFP | Desmoglein-3 (Homo sapiens), P32926 | DSG3-coupled beads, scFv-anti-DSG3-GFP binding; active compounds read low | binding (percent of control), % at 10 µM | actives 0.48% (n = 310,000) | AID 588358, 2011;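 active = binding more than 3 SD below its plate's average and above zero; inconclusive = below that plate limit but binding exactly zero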;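 also: hits lower antibody fragment binding to DSG3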
MEKK2 WT-MEK5: modulators of MEK5 binding to wildtype MEKK2, primary screen, biochemical, multiplex bead flow cytometry, Alexa488-MEK5 | binding response (% of control), % at 10 µM | Alexa488-MEK5 binding to MEKK2 WT; actives lie on both sides | actives 1.1% (n = 290,000) | Mitogen-activated protein kinase kinase kinase 2 (Homo sapiens), Q9Y2U5; in the data active = binding response below about 67% or above about 130%; inconclusive = no clear call, values can overlap the other calls; inactive = in between
MEKK2 mut-MEK5: MEK5 binding signal on mutant MEKK2 PB1, primary screen, biochemical, multiplex bead flow cytometry, Alexa488-MEK5. Alexa488-MEK5 binding to MEKK2 mutant. percent response, % at 10 µM. actives 0.35% (n = 290,000); in the data active = percent response above about 24%, passing the limit was not always enough
MEKK3 PB1 HTS: modulators of MEKK3-MEK5 PB1 binding, primary screen, biochemical, wildtype MEKK3, multiplex bead flow cytometry, Alexa488-MEK5; Mitogen-activated protein kinase kinase kinase 3 (Homo sapiens), Q99759; bead-based flow cytometry, Alexa488-MEK5 binding to MEKK3; actives lie on both sides; 0 = blocked by unlabeled MEK5, 100 = vehicle; binding response (% of control), % at 10 µM; actives 1.4% (n = 290,000);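 active = binding response more than 3 SD above or below the average of its plate-row segment, actives on both sides; inconclusive = wells at one plate position flagged as instrument error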;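 also: Alexa488 bead fluorescence after subtracting the streptavidin-only scavenger bead signal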
Apaf1 inhib: inhibitors of human Apaf-1 apoptosome, primary screen, biochemical, DEVD-Rh110 fluorescence, uHTS; Apoptotic protease-activating factor 1 (Homo sapiens), O14727; inhibition, % at 20 µM; reconstituted apoptosome caspase-3 activity; actives 0.71% (n = 330,000); AID 489030, 2010; active = inhibition of at least 40% at 20 µM
Target sequence (O14727 whole entry, looked up): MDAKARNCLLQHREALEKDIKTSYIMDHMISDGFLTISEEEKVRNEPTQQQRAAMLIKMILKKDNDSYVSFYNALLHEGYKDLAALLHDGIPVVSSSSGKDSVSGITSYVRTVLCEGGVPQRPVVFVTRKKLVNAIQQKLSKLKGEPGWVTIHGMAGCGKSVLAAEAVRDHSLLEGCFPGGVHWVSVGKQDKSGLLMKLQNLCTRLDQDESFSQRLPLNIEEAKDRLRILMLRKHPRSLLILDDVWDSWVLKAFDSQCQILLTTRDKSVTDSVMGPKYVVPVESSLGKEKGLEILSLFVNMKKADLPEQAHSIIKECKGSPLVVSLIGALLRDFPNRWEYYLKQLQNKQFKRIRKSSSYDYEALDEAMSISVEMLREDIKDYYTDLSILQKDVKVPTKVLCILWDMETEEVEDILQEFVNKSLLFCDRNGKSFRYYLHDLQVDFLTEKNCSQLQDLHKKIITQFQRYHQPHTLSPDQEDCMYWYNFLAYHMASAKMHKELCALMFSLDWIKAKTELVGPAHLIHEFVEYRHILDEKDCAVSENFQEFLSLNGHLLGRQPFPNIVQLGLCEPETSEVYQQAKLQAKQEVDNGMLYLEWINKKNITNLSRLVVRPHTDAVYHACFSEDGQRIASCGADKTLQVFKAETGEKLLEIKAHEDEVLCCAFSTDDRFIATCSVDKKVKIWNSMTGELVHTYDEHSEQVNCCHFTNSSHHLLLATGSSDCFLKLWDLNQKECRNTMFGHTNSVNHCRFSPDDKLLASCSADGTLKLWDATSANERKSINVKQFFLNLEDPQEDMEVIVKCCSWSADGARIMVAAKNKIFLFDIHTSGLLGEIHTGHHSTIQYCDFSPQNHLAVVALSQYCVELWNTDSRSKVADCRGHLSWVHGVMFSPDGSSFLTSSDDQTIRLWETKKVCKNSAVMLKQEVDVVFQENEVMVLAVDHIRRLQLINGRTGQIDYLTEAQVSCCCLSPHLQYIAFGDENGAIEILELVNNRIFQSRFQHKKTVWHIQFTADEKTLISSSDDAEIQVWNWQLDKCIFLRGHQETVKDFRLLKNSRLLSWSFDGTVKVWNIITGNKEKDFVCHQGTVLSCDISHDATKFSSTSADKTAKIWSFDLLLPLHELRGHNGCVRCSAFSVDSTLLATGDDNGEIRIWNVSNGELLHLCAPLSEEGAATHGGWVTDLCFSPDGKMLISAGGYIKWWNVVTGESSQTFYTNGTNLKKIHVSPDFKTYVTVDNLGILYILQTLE
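Material: reconstituted apoptosome with Apaf-1, cytochrome c, caspase-9, procaspase-3, dATP; medium: pH 7.5 Hepes buffer with CHAPS, BSA, DTT; also added: cytochrome c and DEVD-Rh110 substrate; timing: 30 min plus 50 min, RT; signal: Rh110 fluorescence intensity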
UBC13 polyUb: UBC13 polyubiquitin chain formation inhibitors, primary screen, biochemical, TR-FRET, uHTS | Ubiquitin-conjugating enzyme E2 N (Homo sapiens), P61088 | inhibition, % at 20 µM | actives 0.47% (n = 330,000); in the data active = inhibition above about 45%, passing the limit was not always enough; inconclusive = no clear call, values can overlap the other calls
MEKK2wt confirm: modulators of MEK5 binding to wildtype MEKK2, confirmation, biochemical, single concentration, multiplex bead flow cytometry. shares compounds with MEKK3 PB1 HTS. Alexa488-MEK5 binding to MEKK2 WT; actives lie on both sides. binding response (% of control), % at 10 µM. actives 2.4% (n = 5,900). AID 1892, 2009; in the data active = binding response below about 16% or above about 210%; inactive = in between
MEKK2mut-MEK5: mutant MEKK2 PB1-MEK5 binding signal retest – biochemical, single concentration, multiplex bead flow cytometry, confirmation; shares compounds with MEKK3 PB1 HTS; Alexa488-MEK5 binding to MEKK2 mutant; percent response, % at 10 µM; actives 2% (n = 5,900); in the data active = percent response mostly above about 71%, no sharp cut-off; inactive = mostly below about 38%;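 also: higher means compound restores mutant binding toward wildtype level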
MEKK3 confirm: MEKK3 wild-type PB1 binding to MEK5, inhibitors, confirmation, biochemical, bead multiplex flow cytometry, single concentration, wildtype | shares compounds with MEKK3 PB1 HTS | Alexa488-MEK5 binding to MEKK3; active compounds read low | binding response (% of control), % at 10 µM | actives 1.8% (n = 5,900);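 active = binding response below 72% of control, or above a set upper limit, though filed actives all read lower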;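 also: lower values mean stronger disruption of MEK5 binding to MEKK3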
Each line names hits and unclear results; the compound was inactive in the other large screens (follow-up assays come after a bar, where shown); ! = a repeat was not active; [ ] = another dose, or the depositor's remark. Hits are enriched below; roughly 3.2% of the tested compounds scored in any of these assays.

Cc1cc(/C=C2/SC(=O)N(CC(=O)N3CCOCC3)C2=O)c(C)n1-c1ccccc1F	MEKK3 PB1 HTS 148 | MEKK2wt confirm inactive | MEKK2mut-MEK5 inactive | MEKK3 confirm inactive
O=C(COc1ccc2ccc(=O)oc2c1)N1CC[C@@]2(O)CCCC[C@H]2C1	MEKK2 WT-MEK5 1.0[inhibitor], MEKK3 PB1 HTS 2.0[inhibitor] | MEKK2wt confirm inactive | MEKK2mut-MEK5 inactive | MEKK3 confirm inactive
Cc1nc(C)c(C(=O)Nc2cccc(Cl)c2)o1	MEKK3 PB1 HTS 77.0[inhibitor] | MEKK2wt confirm inactive | MEKK2mut-MEK5 inactive | MEKK3 confirm inactive
CC1=C(C(=O)Nc2ccccc2C)C(c2ccc(C)o2)n2c(s/c(=C/c3ccccc3)c2=O)=N1 (stereo unspecified)	none
CC1=NN(c2ccccc2)C(=O)C1=Cc1ccccc1	none (no result: MEKK2 WT-MEK5, MEKK2 mut-MEK5, MEKK3 PB1 HTS, Apaf1 inhib, UBC13 polyUb)
c1ccc2c(c1)Nc1cc3ccccc3cc1O2	none (no result: MEKK2 WT-MEK5, MEKK2 mut-MEK5, MEKK3 PB1 HTS, Apaf1 inhib, UBC13 polyUb)
COc1ccc(C(=O)N2CCC(c3ccccc3)CC2)c(OC)c1OC	MEKK3 PB1 HTS 134 | MEKK2wt confirm inactive | MEKK2mut-MEK5 inactive | MEKK3 confirm inactive
N#CC(C#N)=CC1=C2OC(c3ccccc3)=CC(c3ccccc3)=C2CCC1	MEKK2 WT-MEK5 72.0[inhibitor], MEKK3 PB1 HTS 74.0[inhibitor] | MEKK2wt confirm inactive | MEKK2mut-MEK5 inactive | MEKK3 confirm inactive
CCOC(=O)N1CCC(N2Cc3cccc(C(=O)Nc4ccc(OCC)cc4)c3C2=O)CC1	none
Cc1ccc(NC(=O)c2ccncc2)cc1[N+](=O)[O-]	MEKK3 PB1 HTS 152 | MEKK2wt confirm inactive | MEKK2mut-MEK5 inactive | MEKK3 confirm inactive
CC(C)CC1NC(=O)N(CCCCN2C(=O)c3ccccc3C2=O)C1=O (stereo unspecified)	MEKK3 PB1 HTS 135.0 | MEKK2wt confirm inactive | MEKK2mut-MEK5 inactive | MEKK3 confirm inactive
CCN1CCN(c2ccc(S(=O)(=O)N3CCCCC3)cc2NC(=O)CC(NC(C)=O)c2ccccc2)CC1 (stereo unspecified)	none (no result: MEKK2 WT-MEK5, MEKK2 mut-MEK5, MEKK3 PB1 HTS)
Cc1noc(C)c1NC(=O)N(C)C[C@H]1Oc2c(NC(=O)Nc3ccc4c(c3)OCO4)cccc2C(=O)N([C@H](C)CO)C[C@@H]1C	none (no result: MEKK2 WT-MEK5, MEKK2 mut-MEK5, MEKK3 PB1 HTS)
COc1cc(-c2nc(-c3ccc(NC(=O)c4ccc5c(c4)OCO5)cc3)no2)cc(OC)c1OC	MEKK2 WT-MEK5 45[inhibitor] (no result: Pemphigus Ab inh) | MEKK2wt confirm inactive | MEKK2mut-MEK5 inactive | MEKK3 confirm inactive
O=C(NC(=S)NCC1CCCO1)c1ccc(Cl)cc1Cl (stereo unspecified)	MEKK3 PB1 HTS 143 | MEKK2wt confirm inactive | MEKK2mut-MEK5 inactive | MEKK3 confirm inactive
COC(=O)N/N=C/c1cn(CCOc2ccccc2OC)c2ccccc12	none
O=c1sc2ccccc2c(=O)n1Cc1ccccc1F	MEKK3 PB1 HTS 139 | MEKK2wt confirm inactive | MEKK2mut-MEK5 inactive | MEKK3 confirm inactive
Cc1c2cc(O)c(=O)cc-2oc2cc(O)c(O)cc12	MEKK2 WT-MEK5 25![inhibitor], MEKK3 PB1 HTS 54![inhibitor], UBC13 polyUb inconclusive | MEKK2wt confirm inactive | MEKK2mut-MEK5 inactive | MEKK3 confirm 64
CCOC(=O)c1cccc(-n2c(-c3ccc(OC)cc3)nc3nc4ccccc4nc32)c1	MEKK3 PB1 HTS 134 (no result: Pemphigus Ab inh, Apaf1 inhib, UBC13 polyUb) | MEKK2wt confirm inactive | MEKK2mut-MEK5 inactive | MEKK3 confirm inactive
COc1ccc(/C=C/C(=O)OCC(=O)Nc2cccc(C(C)=O)c2)cc1	MEKK3 PB1 HTS 149 | MEKK2wt confirm inactive | MEKK2mut-MEK5 inactive | MEKK3 confirm inactive
COc1ccc2oc(C(=O)OCC(=O)NC(C)c3ccccc3)c(C)c2c1 (stereo unspecified)	none
CC(C)CCNC(=S)Nc1ccc([N+](=O)[O-])cc1	MEKK3 PB1 HTS 129 | MEKK2wt confirm inactive | MEKK2mut-MEK5 inactive | MEKK3 confirm inactive
O=C(C[n+]1cc(Br)cc2ccccc21)c1ccc(Br)cc1	none
COc1ccc(OCc2cc(C(=O)NC(C)Cn3cncn3)no2)c(Cl)c1 (stereo unspecified)	none
CC(=O)Nc1cccc(NC(=O)c2csc(C)c2)c1	none
Cc1cc(Br)ccc1NC(=O)C1CCN(S(=O)(=O)c2cnc[nH]2)CC1	none
CCCCNC(=O)C1CCN(C(=O)C2CCN(S(=O)(=O)c3ccc(C)cc3)CC2)CC1	none
O=C(CSc1nc2ncccc2[nH]1)Nc1ccc2c(c1)OCO2	none
Cc1cccc(NC(=O)c2cc(Cl)ccc2[N+](=O)[O-])c1	MEKK3 PB1 HTS 147.0 | MEKK2wt confirm inactive | MEKK2mut-MEK5 inactive | MEKK3 confirm inactive
OCC1(CCOc2ccccc2)CCN(CC2=Cc3cc(Cl)ccc3OC2)CC1	MEKK2 WT-MEK5 153 | MEKK2wt confirm inactive | MEKK2mut-MEK5 inactive | MEKK3 confirm inactive
O=c1cc(-c2ccc(O)cc2)oc2c1ccc1ccccc12	none (no result: MEKK2 WT-MEK5, MEKK2 mut-MEK5, MEKK3 PB1 HTS)
COc1ccc(N2CC(C)Cn3c2nc2c3c(=O)n(Cc3ccccc3)c(=O)n2C)c(OC)c1 (stereo unspecified)	MEKK3 PB1 HTS 73.0[inhibitor] | MEKK2wt confirm inactive | MEKK2mut-MEK5 inactive | MEKK3 confirm inactive
CCOC(=O)N/N=C/c1cn(CCCOc2ccccc2)c2ccccc12	MEKK3 PB1 HTS 140 | MEKK2wt confirm inactive | MEKK2mut-MEK5 inactive | MEKK3 confirm inactive
S=C(Nc1cccc(Cl)c1)N(CCCN1CCCC1)Cc1cccn1Cc1ccc(Cl)cc1	MEKK2 WT-MEK5 262.0 | MEKK2wt confirm 221.0 | MEKK2mut-MEK5 inactive | MEKK3 confirm inactive
COc1cccc2cc(C(=O)N3CC(C)OC(C)C3)c(=O)oc12 (stereo unspecified)	none
COc1ccc(C(=O)NNC(=O)c2ccc(C(C)(C)C)cc2)cc1	MEKK2 WT-MEK5 2.0[inhibitor], MEKK3 PB1 HTS 1.0[inhibitor] | MEKK2wt confirm inactive | MEKK2mut-MEK5 inactive | MEKK3 confirm inactive
O=C(Nc1cccc(Cl)c1)Nc1cccc(Cl)c1	Pemphigus Ab inh inconclusive, MEKK2 WT-MEK5 161.0 | MEKK2wt confirm inactive | MEKK2mut-MEK5 inactive | MEKK3 confirm inactive

Compound activity deposited in PubChem BioAssay by several laboratories.
